From the RNAGym collection of RNA variant scans (doi:10.1002/anie.201605470)

B1: Osa-1-4 twister ribozyme (parent)
chain: CCGCCUAACACUGCCAAUGCCGGUCCCAAGCCCGGAUAAAAGUGGAGGGGGCGG

Variants of: B1
Assay: self-cleavage, relative activity (ratio to wild type); higher = more cleavage; co-transcriptional
Outline: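 A DNA template for a 54-nucleotide Oryza sativa twister ribozyme was synthesised with 97 % wild-type base and 1 % of each other base at the 48 positions downstream of the cleavage site. It was transcribed in vitro for 2 h at 37 °C, allowing co-transcriptional self-cleavage, then reverse-transcribed with a template-switching oligonucleotide, PCR-amplified and deep-sequenced. Cleavage status was scored from reads with or without upstream sequence. Relative activity is fraction cleaved normalised to wild type.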

Row | Variant | self-cleavage
1 | A36C G23C | 0.03
2 | A36C G23A | 0.09
3 | A36C G23U | 0.05
4 | A36U G53A | 0.94
5 | A36U G53U | 0.46
6 | A36U G53C | 0.11
7 | A36G G19A | 0.8
8 | A36G G19C | 0.13
9 | A36G G19U | 0.99
10 | A36U G13C | 0.03
11 | A36U G13U | 0.03
12 | A36U G13A | 0.14
13 | A36C U37G | 0.93
14 | A36C U37A | 0.53
15 | A36C U37C | 0.98
16 | A36G U18C | 0.98
17 | A36G U18A | 0.98
18 | A36G U18G | 0.85
19 | U37A U43A | 0.76
20 | U37A U43G | 0.43
21 | U37A U43C | 0.44

Row | Variant | self-cleavage
22 | A36U C15G | 0.4
23 | A36U C15A | 0.51
24 | A36U C15U | 0.31
25 | A36U G49A | 0.19
26 | A36U G49C | 0.07
27 | A36U G49U | 0.17
28 | A36C G34C | 0.39
29 | A36C G34A | 0.88
30 | A36C G34U | 0.75
31 | A36G G48A | 0.15
32 | A36G G48C | 0.15
33 | A36G G48U | 0.12
34 | A36G G22U | 0.57
35 | A36G G22C | 0.07
36 | A36G G22A | 1.01
37 | A36C G49U | 0.06
38 | A36C G49C | 0.06
39 | A36C G49A | 0.06
40 | A36C G53A | 0.19
41 | A36C G53U | 0.13
42 | A36C G53C | 0.06

Row | Variant | self-cleavage
43 | A36C G42A | 0.1
44 | A36C G42C | 0.08
45 | A36C G42U | 0.04
46 | A36U G42U | 0.12
47 | A36U G42A | 0.85
48 | A36U G42C | 0.28
49 | A36C U12A | 0.13
50 | A36C U12C | 0.08
51 | A36C U12G | 0.13
52 | A36U C31U | 0.95
53 | A36U C31G | 0.07
54 | A36U C31A | 0.03
55 | A36U C27A | 0.29
56 | A36U C27U | 0.28
57 | A36U C27G | 0.09
58 | A36C G48A | 0.05
59 | A36C G48U | 0.04
60 | A36C G48C | 0.05
61 | A36U G34A | 0.86
62 | A36U G34C | 0.66
63 | A36U G34U | 0.84

Row | Variant | self-cleavage
64 | A36U A40G | 0.84
65 | A36U A40C | 0.08
66 | A36U A40U | 0.63
67 | A36G C26G | 0.13
68 | A36G C26A | 0.06
69 | A36G C26U | 0.98
70 | A36U U12C | 0.58
71 | A36U U12A | 0.99
72 | A36U U12G | 0.64
73 | A36U C26G | 0.08
74 | A36U C26A | 0.04
75 | A36U C26U | 1
76 | A36C G44C | 0.58
77 | A36C G44U | 0.37
78 | A36C G44A | 0.16
79 | A36C G50U | 0.37
80 | A36C G50A | 0.77
81 | A36C G50C | 0.22
82 | A36G U43G | 0.64
83 | A36G U43C | 0.74
